Only some compounds are listed: those with a hit (about 3.4% of all), similar ones and a draw of the others.
Cdc25B block: inhibitors of human Cdc25B phosphatase; AID 368; P30305; hit rate 0.1% among 65,000; recombinant Cdc25B, OMFP fluorescence Ex485/Em525; inhibition, %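 (compounds tested at 10 µM final in the well)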; in the data active = inhibition above about 50%
SF1 activator: SF-1 (human) activation; CHO-K1 Gal4-SF-1 LBD luciferase reporter; % increase over DMSO SF-1-specific signal; Q13285; hit rate 1.9% among 65,000; activation, % at 10 µM; AID 522;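 active = activation above the mean activation of all tested compounds plus 3 SD, cut at about 50% in these data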
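System: CHO-K1 cells with Gal4–hSF-1 LBD chimera plus Gal4-driven luciferase; quantity: 4,000 CHO-K1 cells per well; compound: one dose, 10 µM compound, 1% DMSO; times: 20 h compound treatment, 37 °C; measured by: SteadyLite luciferase luminescence; read-out: percent activation versus DMSO; benchmarks: DMSO and mock-transfected background; replicates: one test per compound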
Hsp90 block: displaces geldanamycin probe from tumor Hsp90 | AID 429 | hit rate 0.35% among 64,000 | NCI-N417 lysate Hsp90, Cy3B-geldanamycin FP displacement | inhibition, % at 30 µM;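 active = inhibition above 50%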;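 also: 0% = tracer plus lysate wells and 100% = tracer alone without lysate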
DUSP1 inh: human dual specificity phosphatase 1 inhibition; P28562; recombinant MKP-1, OMFP hydrolysis fluorescence; inhibition, %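 (compounds tested at a single concentration somewhere between 10 and 100 µM)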; hit rate 0.15% among 65,000; AID 374;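 active = inhibition above about 50%, limit read from the data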;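 also: 0% = DMSO max control wells and 100% = wells with enzyme stopped by NaOH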
JNK3 blocker: blocks human JNK3 kinase activity; P53779; purified JNK3 kinase activity, HTS; inhibition, % at 8 µM; hit rate 0.61% among 60,000; AID 746; in the data active = inhibition above about 17%;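 also: 0% = DMSO and 100% = reference inhibitor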
RORa activator: RORA (human) activation; hit rate 1.5% among 65,000; CHO-K1 Gal4-RORA LBD luciferase reporter, luminescence; percent increase over mock-subtracted basal signal; activation, % at 10 µM;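 active = activation above the mean of all tested compounds plus 3 SD, cut at about 49% in these data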;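 also: 0% = DMSO-treated RORA cells and 100% = added signal equal to DMSO minus mock-transfected cells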
Target sequence (P35398 whole entry, looked up, the tested form may be a part): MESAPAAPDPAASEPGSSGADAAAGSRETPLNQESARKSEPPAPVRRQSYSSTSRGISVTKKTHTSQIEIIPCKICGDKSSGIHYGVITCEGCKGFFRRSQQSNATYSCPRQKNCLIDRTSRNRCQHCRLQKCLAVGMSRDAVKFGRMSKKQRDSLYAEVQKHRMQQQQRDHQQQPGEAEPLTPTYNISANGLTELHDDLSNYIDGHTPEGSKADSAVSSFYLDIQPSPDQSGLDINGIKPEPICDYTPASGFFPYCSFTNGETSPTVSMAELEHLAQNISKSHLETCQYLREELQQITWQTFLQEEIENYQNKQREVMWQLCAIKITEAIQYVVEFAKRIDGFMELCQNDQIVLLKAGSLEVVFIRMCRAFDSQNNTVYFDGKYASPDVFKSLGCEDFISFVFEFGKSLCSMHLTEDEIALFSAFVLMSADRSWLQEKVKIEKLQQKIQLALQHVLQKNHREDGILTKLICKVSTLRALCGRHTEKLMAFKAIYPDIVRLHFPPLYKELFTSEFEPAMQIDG
Numbers without * were called inactive.

For CC(NC(=O)c1ccnc(C(C)(C)C)c1)c1ccccc1 (configuration not stated) the results were Cdc25B block -5, SF1 activator -2, Hsp90 block -4, DUSP1 inh 28, JNK3 blocker 2 and RORa activator 16.
For Cc1onc(-c2ccccc2)c1C(=O)Nc1sc2c(c1C#N)CCC2 the results were Cdc25B block -6, SF1 activator 24, DUSP1 inh 26, JNK3 blocker -4 and RORa activator 16.
`O=C(CSc1ccccn1)c1ccc(F)cc1` gave Cdc25B block -6, SF1 activator 18, Hsp90 block 3, DUSP1 inh 6, JNK3 blocker -3 and RORa activator 17.
`O=C(COc1ccccc1)N1CCN(C(=O)c2cccc(F)c2)CC1` gave Cdc25B block -3, SF1 activator -19, Hsp90 block 2, DUSP1 inh -21, JNK3 blocker 3 and RORa activator -19.
Screening O=C(/C=C/Nc1cccc(O)c1)c1ccccc1 returned Cdc25B block 1, SF1 activator 57*, Hsp90 block -7, DUSP1 inh 4, JNK3 blocker 4 and RORa activator 12.
`O=C1OC(N2CCN(Cc3ccccc3)CC2)c2ccccc21` (configuration not stated) gave Cdc25B block 6, SF1 activator -16, Hsp90 block -4, DUSP1 inh 7, JNK3 blocker -3 and RORa activator 69*.
c1ccc(-c2n[nH]c(-c3ccccn3)n2)nc1 was read as Cdc25B block -3, SF1 activator 78*, Hsp90 block -1, DUSP1 inh 7, JNK3 blocker 2 and RORa activator 24.
O=C(OCCN1CCCCC1)c1c[nH]c2ccccc12 was read as Hsp90 block -1.
For CCc1nc2ccccc2c(=O)n1CCCCn1c(CC)nc2ccccc2c1=O the results were Cdc25B block -11, SF1 activator -8, Hsp90 block -1, DUSP1 inh 3, JNK3 blocker -3 and RORa activator 6.
Screening CCC(=O)Nc1cccc(-c2nnc(SCC(=O)NCc3ccco3)n2C)c1 returned Cdc25B block 7, SF1 activator -11, Hsp90 block -1, DUSP1 inh -8, JNK3 blocker 5 and RORa activator -2.
COCc1nnc(NC(=O)c2cccs2)s1 was read as Cdc25B block -3, SF1 activator 18, Hsp90 block -6, DUSP1 inh -5, JNK3 blocker -6 and RORa activator 26.
`CCN(CC)CCCN(Cc1cc2cc3c(cc2[nH]c1=O)OCCO3)C(=O)Nc1ccc(F)cc1` gave Cdc25B block 5, SF1 activator 9, Hsp90 block 2, DUSP1 inh 3, JNK3 blocker -7 and RORa activator -18.
For O=C(Nc1cnc2ccccc2c1)c1ccncc1 the results were Cdc25B block -1, SF1 activator 30, Hsp90 block -3, DUSP1 inh 6, JNK3 blocker 1 and RORa activator 74*.
Screening c1ccc(-c2cc(N3CCCCC3)ncn2)cc1 returned Cdc25B block -5, SF1 activator 56*, Hsp90 block -1, DUSP1 inh 5, JNK3 blocker 7 and RORa activator 34.
`O=c1c2ccccc2nc2n1CCCCC2` gave Cdc25B block -9, SF1 activator -11, Hsp90 block 1, DUSP1 inh -19, JNK3 blocker 5 and RORa activator -15.
O=c1sc(N2CCN(c3ccccc3F)CC2)nc2ccsc12 was read as Cdc25B block -3, SF1 activator 72*, Hsp90 block -3, DUSP1 inh -4, JNK3 blocker 3 and RORa activator 60*.
For O=C(Oc1ccccc1N1C(=O)CCC1=O)c1ccco1 the results were Cdc25B block 18, SF1 activator -2, Hsp90 block 0, DUSP1 inh 7, JNK3 blocker 5 and RORa activator 4.
`COC(=O)c1c(-c2ccccc2)csc1NC(=O)c1ccco1` gave Cdc25B block -11, SF1 activator 40, Hsp90 block 2, DUSP1 inh 9, JNK3 blocker 8 and RORa activator 96*.
`COc1ccc2nc(NC(=O)c3cccc(OCc4c(C)noc4C)c3)sc2c1` gave Cdc25B block 0, SF1 activator 36, Hsp90 block -1, DUSP1 inh -4, JNK3 blocker 3 and RORa activator 86*.
Screening COc1ccc(C(=O)Nc2nc3ccccc3[nH]2)cc1OC returned Cdc25B block -8, SF1 activator 50*, Hsp90 block 0, DUSP1 inh 1, JNK3 blocker 5 and RORa activator 18.
COc1ccccc1CNC(=O)CSc1nc2nc(C)cc(C)n2n1 was read as Cdc25B block 1, SF1 activator 1, Hsp90 block 5, DUSP1 inh 5 and RORa activator -8.
`CCOC(=O)c1cc(-c2ccccc2)sc1N` gave Cdc25B block 0, SF1 activator 31, Hsp90 block 0, DUSP1 inh -2, JNK3 blocker 2 and RORa activator 28.
For FC(F)(F)c1cc(-c2ccccc2)nc(N2CCCCCC2)n1 the results were Cdc25B block -7, SF1 activator 2, Hsp90 block 1, DUSP1 inh -1, JNK3 blocker -6 and RORa activator -6.
For COc1ccc(-n2nc(C(=O)N3CCC(C#N)CC3)c3c4ccccc4n(C)c3c2=O)cc1 the results were Cdc25B block -9, SF1 activator -26, Hsp90 block 0, DUSP1 inh 6, JNK3 blocker 3 and RORa activator -27.
`CC1C(=NO)C(C)C(c2ccc(N(C)C)cc2)NC1c1ccc(N(C)C)cc1` (configuration not stated) gave Cdc25B block -2, SF1 activator 6, Hsp90 block -3, DUSP1 inh -20, JNK3 blocker -2 and RORa activator 3.
`c1csc(CSc2nc3ccccc3s2)c1` gave Cdc25B block 3, SF1 activator 52*, Hsp90 block 3, DUSP1 inh -1, JNK3 blocker 2 and RORa activator 45.
Fc1ccccc1CSc1nnc(-c2ccccc2)o1 was read as Cdc25B block -9, SF1 activator 58*, Hsp90 block -2, DUSP1 inh 8, JNK3 blocker 10 and RORa activator 41.
`O=C(O)c1cc(O)c2c(c1)C(=O)c1cccc(O)c1C2=O` gave Cdc25B block -5, SF1 activator -4, Hsp90 block 139*, DUSP1 inh 1, JNK3 blocker 0 and RORa activator -28.
O=C1c2ccccc2S(=O)(=O)N1CC1CC(c2ccccc2)=NO1 (configuration not stated) was read as Cdc25B block -2, SF1 activator 30, Hsp90 block -6, DUSP1 inh -9, JNK3 blocker -2 and RORa activator 49*.
Screening CCOC(=O)c1snc(C(=O)NC2CCCCC2)c1N returned Cdc25B block 0, SF1 activator 106*, Hsp90 block -1, DUSP1 inh -24, JNK3 blocker -2 and RORa activator 57*.
Cc1ccc(S(=O)(=O)N[C@H](C(=O)N2CCC(C(=O)N3CCC[C@H]3C(=O)O)CC2)C(C)C)cc1 was read as Cdc25B block 2, SF1 activator -7, Hsp90 block -1, DUSP1 inh -15, JNK3 blocker 1 and RORa activator -5.

Screens (PubChem BioAssay)
